The text below walks through data of ChEMBL document CHEMBL5653606 (J Pharmacol Exp Ther, 2011).

Series [1] addresses T1, Fatty-acid amide hydrolase 1 (Homo sapiens, UniProt O00519).
T1 sequence (O00519 whole entry): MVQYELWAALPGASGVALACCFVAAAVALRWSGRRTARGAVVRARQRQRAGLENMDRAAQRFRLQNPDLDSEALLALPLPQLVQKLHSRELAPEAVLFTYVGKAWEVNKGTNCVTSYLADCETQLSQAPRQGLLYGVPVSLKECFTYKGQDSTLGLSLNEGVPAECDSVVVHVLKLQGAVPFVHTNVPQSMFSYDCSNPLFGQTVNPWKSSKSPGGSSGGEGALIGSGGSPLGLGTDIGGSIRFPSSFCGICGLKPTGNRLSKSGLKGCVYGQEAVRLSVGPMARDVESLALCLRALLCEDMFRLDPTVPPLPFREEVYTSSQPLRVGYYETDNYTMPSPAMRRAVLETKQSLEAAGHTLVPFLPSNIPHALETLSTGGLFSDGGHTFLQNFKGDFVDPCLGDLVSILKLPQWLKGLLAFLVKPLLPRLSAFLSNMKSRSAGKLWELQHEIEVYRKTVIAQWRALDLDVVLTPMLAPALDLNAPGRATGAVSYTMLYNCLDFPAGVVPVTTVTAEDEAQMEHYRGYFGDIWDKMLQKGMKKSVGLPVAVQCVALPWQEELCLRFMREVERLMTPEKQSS
Kind of series: Inhibition of human FAAH assessed as kinact/Ki ratio incubated for 1 min in presence of glutamate dehydrogenase by 384-well format microplate reader assay.

The nature of series [2]: Plasma concentration in rat at 5 mg/kg, po by LC/MS analysis. Format: ADME, organism-based. The conditions noted are these: in vivo.
In series [3] the target is T2, Fatty-acid amide hydrolase 1 (Rattus norvegicus) (UniProt P97612).
T2 sequence (whole entry): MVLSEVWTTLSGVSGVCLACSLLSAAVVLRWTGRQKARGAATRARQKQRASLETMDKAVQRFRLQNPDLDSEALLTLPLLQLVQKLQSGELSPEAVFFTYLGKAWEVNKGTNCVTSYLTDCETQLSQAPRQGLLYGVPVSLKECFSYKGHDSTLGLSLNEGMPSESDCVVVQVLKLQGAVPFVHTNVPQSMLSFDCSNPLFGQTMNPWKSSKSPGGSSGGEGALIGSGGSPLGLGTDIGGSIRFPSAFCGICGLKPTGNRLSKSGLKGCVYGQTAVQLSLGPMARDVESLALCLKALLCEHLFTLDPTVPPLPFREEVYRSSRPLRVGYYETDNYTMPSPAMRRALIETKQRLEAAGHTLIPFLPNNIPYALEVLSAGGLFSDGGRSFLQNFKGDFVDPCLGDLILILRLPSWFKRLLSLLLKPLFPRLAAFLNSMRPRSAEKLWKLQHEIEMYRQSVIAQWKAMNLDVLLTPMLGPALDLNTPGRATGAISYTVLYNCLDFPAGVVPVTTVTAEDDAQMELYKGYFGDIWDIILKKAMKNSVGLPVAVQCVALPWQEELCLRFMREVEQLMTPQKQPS
Briefly: In vivo inhibition of FAAH in CFA induced Sprague-Dawley rat plasma assessed as elevation of NAE level at 0.1 to 10 mg/kg, po. In kind it is functional, organism-based. The following applies: dose 0.1-10 mg/kg. The gist of the method:
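Lipid (NAE) levels in rat brain and plasma measured by LC/MS after oral dosing in CFA rats; n = 3 rats/group. Time-course samples taken at 1, 2, 4, 8, 24 h after 1 mg/kg.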

Series [4] concerns the target T2, Fatty-acid amide hydrolase 1 (Rattus norvegicus). Kind of series: In vivo inhibition of FAAH in CFA induced Sprague-Dawley rat plasma assessed as elevation of OEA level at 1 mg/kg, po measured for 1 to 24 hrs. Format: functional, organism-based. The conditions noted are these: time 1-24 hrs.
Series [5] has as its system Rattus norvegicus. Kind of series: Antihyperalgesic activity in CFA induced Sprague-Dawley rat assessed as partial reduction of mechanical allodynia at 3 mg/kg, po in presence of CB1 antagonist SR141716 by von frey test. Format: functional, organism-based. The gist of the method:
(§1)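 Male Sprague-Dawley rats (200–250 g) given 150 μl CFA (1 mg/ml in mineral oil) intraplantar in the hind paw. Mechanical paw withdrawal thresholds read with Von Frey hairs on day 5 postinjection. Dosed orally as nanocrystalline suspension in 2% polyvinylpyrrolidone/0.15% SDS in water, 10 ml/kg. PWTs taken 4 h postdose for dose-response, or at 1, 2, 4, 8, 24 h for time course.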

In series [6] the test system is Rattus norvegicus. Kind of series: Antihyperalgesic activity in CFA induced Sprague-Dawley rat assessed as partial reduction of mechanical allodynia at 3 mg/kg, po in presence of CB2 antagonist SR144528 by von frey test. In kind it is functional, organism-based. In short, it runs like this:
as §1

In series [7] the test system is Rattus norvegicus. Briefly: Antihyperalgesic activity in MIA induced Sprague-Dawley rat assessed as effect on pain behaviour in contralateral knee joint at 0.3 to 3 mg/kg, po administered once daily for 3 consecutive days. In kind it is functional, organism-based. The following applies: dose 0.3-3 mg/kg, time 3.0 day. The gist of the method: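 Male Sprague-Dawley rats (220–270 g), isoflurane-anesthetized, given 2 mg MIA in 0.9% saline (50 μl) intra-articular into the knee. From day 14, oral dosing at 10 ml/kg once daily for 3 days in 4% 2-hydroxypropyl-β-cyclodextrin/1% ethanol in 0.01 M HCl. Celecoxib 30 mg/kg in 0.5% methylcellulose twice daily. Joint compression threshold by digital Randall-Selitto at 2 and 4 h postdose on days 1 and 3; n = 10/group.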

The test system of another series is Mus musculus. Kind of series: Antinociceptive activity in C57BL6/J mouse assessed as effect in locomotive activity at 1 to 10 mg/kg, po administered for 4 hrs. In kind it is functional, organism-based. The conditions noted are these: dose 1-10 mg/kg. In short, it runs like this:
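Male C57BL/6J mice, 7 weeks old, n = 8/group, dosed orally at 1 or 10 mg/kg in PEG 300 (4 ml/kg). Tetrad tested 4 h postdose: locomotor activity, tail-immersion thermal nociception, catalepsy (assessed 60 s), body temperature. Means ± S.E.M. versus vehicle.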

As usually defined, the IC50 is the concentration that inhibits the measured activity by half.

The structures appear in SMILES notation. The source made the active and inactive calls.

On to `O=C(Nc1cccnn1)N1CCC(=Cc2cccc(Oc3ccc(C(F)(F)F)cn3)c2)CC1`, for which the IC50 in series [1] is 0.0504 µM. In series [2], the concentration stood at 2800 nM. For the same molecule, the inhibition result in series [3] and in series [4] was “Active” throughout. For the same molecule, the result in the series with Rattus norvegicus [5] and in the series with Rattus norvegicus [6] was Active. Besides, the result in the series with Rattus norvegicus [7] was inactive. The Activity result with Mus musculus is “Non-Toxic”.
